This is an account of results in ChEMBL document CHEMBL1121744, “Synthesis and antihypertensive activity of a series of 8-substituted 1-oxa-3,8-diazaspiro[4.5]decan-2-ones” (J Med Chem, 1981).

Structures are written as SMILES.

The subject of data set [1] is Canis familiaris. As to the kind of experiment: Percent inhibition of the pressor responses to 7.5 ug/kg iv phenylephrine in pentobarbital-anesthetized dogs for a dose of 0.1 mg/kg. Format: functional. The following applies: Canis lupus familiaris. The procedure, abridged: (§1)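 Pentobarbital-anesthetized dogs (35 mg/kg iv) with femoral arterial pressure recording. Epinephrine (1 μg/kg), norepinephrine (0.75 μg/kg) and phenylephrine (7.5 μg/kg) iv challenges were given about every 10 min before and after rising iv test doses, which were spaced 90 min apart. Value is % inhibition of the pressor response.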

Data set [2] deals with Canis familiaris. The data set is described as follows: Percent inhibition of the pressor responses to 7.5 ug/kg iv phenylephrine in pentobarbital-anesthetized dogs for a dose of 1 mg/kg. Format: functional. To be noted: Canis lupus familiaris. The procedure, abridged: as §1
Data set [3] in a line: Distribution coefficient between 1-Octanol and phosphate buffer at pH7.4. To be noted: 1-octanol/phosphate buffer, pH 7.4. In kind it is physicochemical. An outline of the steps: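 Octanol/buffer distribution measured at pH 7.4 in phosphate with sodium chloride. Either HPLC (0.004 M) or shake flask.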
Data set [4] concerns Rattus norvegicus. The data set is described as follows: Antihypertensive activity as percentage fall in systolic blood pressure in spontaneously hypertensive rats after a period of 1 hr for a dose of 50 mg/kg. In kind it is functional, Artery. An outline of the steps: (§2)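 Male Okamoto-Aoki SHR, trained, in groups of four matched for mean systolic pressure; one group per run received water vehicle. Oral dosing in water (0.1 mL per 10 g) on two consecutive mornings. After the day-2 dose, rats were restrained at 30.0 ± 1.0 °C. Systolic pressure was read by tail cuff (inflated to 300 mmHg, first pulse) at 1–4 h. % fall is versus the untreated control group, by 1-tail t test (p ≤ 0.05).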

Data set [5] relates to Rattus norvegicus. The data set is described as follows: Antihypertensive activity as percentage fall in systolic blood pressure in spontaneously hypertensive rats after a period of 4 hr for a dose of 50 mg/kg po. Format: functional, Artery. An outline of the steps:
as §2

In data set [6] the target is T1, Adrenergic receptor alpha-1 (Rattus norvegicus, UniProt P15823+P23944+P43140).
T1 sequence (P15823 whole entry): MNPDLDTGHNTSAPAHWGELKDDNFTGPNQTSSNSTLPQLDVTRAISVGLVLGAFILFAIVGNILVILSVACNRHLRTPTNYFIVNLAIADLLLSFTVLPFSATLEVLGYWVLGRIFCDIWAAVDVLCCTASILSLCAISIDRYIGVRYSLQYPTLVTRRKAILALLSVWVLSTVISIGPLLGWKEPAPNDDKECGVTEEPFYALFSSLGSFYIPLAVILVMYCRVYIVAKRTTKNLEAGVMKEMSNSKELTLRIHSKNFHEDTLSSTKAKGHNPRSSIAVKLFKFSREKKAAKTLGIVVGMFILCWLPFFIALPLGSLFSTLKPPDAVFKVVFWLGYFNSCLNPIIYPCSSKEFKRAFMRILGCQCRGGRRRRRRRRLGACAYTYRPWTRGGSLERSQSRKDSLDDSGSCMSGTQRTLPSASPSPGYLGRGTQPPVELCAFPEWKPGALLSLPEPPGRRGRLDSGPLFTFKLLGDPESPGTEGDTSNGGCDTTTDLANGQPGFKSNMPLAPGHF
T1 sequence (P23944 whole entry): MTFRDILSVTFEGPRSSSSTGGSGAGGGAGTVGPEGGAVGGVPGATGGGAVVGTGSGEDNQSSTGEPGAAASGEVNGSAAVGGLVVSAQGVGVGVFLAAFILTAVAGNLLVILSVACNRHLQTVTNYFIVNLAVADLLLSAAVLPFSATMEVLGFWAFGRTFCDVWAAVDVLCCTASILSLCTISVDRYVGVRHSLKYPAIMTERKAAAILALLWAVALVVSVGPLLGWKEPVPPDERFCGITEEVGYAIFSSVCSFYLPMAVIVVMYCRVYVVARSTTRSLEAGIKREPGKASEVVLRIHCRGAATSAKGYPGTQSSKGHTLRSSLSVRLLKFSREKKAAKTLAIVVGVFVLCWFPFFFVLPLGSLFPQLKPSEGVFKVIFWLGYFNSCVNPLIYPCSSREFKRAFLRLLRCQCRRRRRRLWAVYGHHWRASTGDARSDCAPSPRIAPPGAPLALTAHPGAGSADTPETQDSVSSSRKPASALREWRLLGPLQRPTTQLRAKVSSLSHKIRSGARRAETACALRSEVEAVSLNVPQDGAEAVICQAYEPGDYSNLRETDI
T1 sequence (P43140 whole entry): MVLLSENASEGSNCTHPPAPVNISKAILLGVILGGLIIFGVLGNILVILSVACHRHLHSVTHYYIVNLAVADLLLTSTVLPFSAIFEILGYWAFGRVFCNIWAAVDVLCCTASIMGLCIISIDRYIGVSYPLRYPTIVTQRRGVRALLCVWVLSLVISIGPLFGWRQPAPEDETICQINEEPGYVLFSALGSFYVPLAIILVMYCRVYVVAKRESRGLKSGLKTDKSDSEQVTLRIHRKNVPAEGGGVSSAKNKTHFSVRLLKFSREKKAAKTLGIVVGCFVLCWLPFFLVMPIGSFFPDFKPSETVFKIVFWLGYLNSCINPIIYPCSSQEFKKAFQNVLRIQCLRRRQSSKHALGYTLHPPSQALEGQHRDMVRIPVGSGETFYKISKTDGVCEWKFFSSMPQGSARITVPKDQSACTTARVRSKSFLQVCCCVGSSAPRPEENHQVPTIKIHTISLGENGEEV
The data set is described as follows: Antagonistic potency of compound for Alpha-1 adrenergic receptor. Format: functional.

In turn, `O=C1NCC2(CCN(CCc3c[nH]c4ccccc34)CC2)O1` gave an inhibition in vivo at 0.1 mg/kg in data set [1] of 17%. Also, the inhibition in vivo at 1 mg/kg in data set [2] is 84%. In data set [3], this compound registered a logD of 1.45. In addition, the “Decrease in blood pressure” value in data set [4] is 16%; in data set [5] it was 8%. In data set [6], this compound returned a pA2 of 5.5.
In data set [1], `CN1CC2(CCN(CC(O)C3COc4ccccc4O3)CC2)OC1=O` (configuration not stated) gave an inhibition in vivo at 0.1 mg/kg of 0%. In data set [2], this compound came in with an inhibition in vivo at 1 mg/kg of 44%. Besides, the logD in data set [3] stood at 1.43. For the same compound, the entries for the “Decrease in blood pressure” value in data set [4] and in data set [5] were 28% and 16%, respectively. Further, the pA2 in data set [6] was 4.5.

One may read the inhibition in vivo as the drop in the measured response relative to a control, in per cent. Lower therefore signals a response near the control. A word on the logD: it is lipophilicity at a set pH, counting ionised and neutral species. A higher logD goes with a more lipophilic compound. One may read the pA2 as the negative logarithm of the molar antagonist concentration that doubles the agonist concentration needed for the same response. Read a high pA2 as higher antagonist potency.
